Measurements from ChEMBL document CHEMBL4152337, “Novel indolo-sophoridinic scaffold as Topo I inhibitors: Design, synthesis and biological evaluation as anticancer agents” (Eur J Med Chem, 2018).
Calls of active or inactive are those of the source. The rule behind the calls is not given here.

Tests used:
HepG2 [1] = test: Cytotoxicity against human HepG2 cells assessed as reduction in cell viability after 48 hrs by MTT assay; assay type: functional, cell-based; conditions: HepG2, 48 h
Procedure, shortened: (§1)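 Cells at 3–4 × 10⁴/mL in DMEM + 10% FBS, pre-incubated 24 h in 5% CO₂. Then exposed 48 h to serial dilutions at 1, 5, 10, 20 and 50 µM; final DMSO <0.1%. MTT (5 mg/mL solution) added for 4 h at 37 °C, supernatant removed, formazan dissolved in DMSO, colorimetric read-out.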

CNE-2 = test: Cytotoxicity against human CNE2 cells assessed as reduction in cell viability after 48 hrs by MTT assay; assay type: functional, cell-based; conditions: CNE-2, 48 h; procedure, shortened: as §1
A549 = test: Cytotoxicity against human A549 cells assessed as reduction in cell viability after 48 hrs by MTT assay; assay type: functional, cell-based; conditions: A549, 48 h; procedure, shortened: as §1
[2] = target: T1, DNA topoisomerase 1 (Homo sapiens) (UniProt P11387); test: Inhibition of recombinant human topoisomerase-1-mediated relaxation of supercoiled pBR322 DNA at 500 uM after 30 mins by ethidium bromide staining based assay
T1 sequence (whole entry): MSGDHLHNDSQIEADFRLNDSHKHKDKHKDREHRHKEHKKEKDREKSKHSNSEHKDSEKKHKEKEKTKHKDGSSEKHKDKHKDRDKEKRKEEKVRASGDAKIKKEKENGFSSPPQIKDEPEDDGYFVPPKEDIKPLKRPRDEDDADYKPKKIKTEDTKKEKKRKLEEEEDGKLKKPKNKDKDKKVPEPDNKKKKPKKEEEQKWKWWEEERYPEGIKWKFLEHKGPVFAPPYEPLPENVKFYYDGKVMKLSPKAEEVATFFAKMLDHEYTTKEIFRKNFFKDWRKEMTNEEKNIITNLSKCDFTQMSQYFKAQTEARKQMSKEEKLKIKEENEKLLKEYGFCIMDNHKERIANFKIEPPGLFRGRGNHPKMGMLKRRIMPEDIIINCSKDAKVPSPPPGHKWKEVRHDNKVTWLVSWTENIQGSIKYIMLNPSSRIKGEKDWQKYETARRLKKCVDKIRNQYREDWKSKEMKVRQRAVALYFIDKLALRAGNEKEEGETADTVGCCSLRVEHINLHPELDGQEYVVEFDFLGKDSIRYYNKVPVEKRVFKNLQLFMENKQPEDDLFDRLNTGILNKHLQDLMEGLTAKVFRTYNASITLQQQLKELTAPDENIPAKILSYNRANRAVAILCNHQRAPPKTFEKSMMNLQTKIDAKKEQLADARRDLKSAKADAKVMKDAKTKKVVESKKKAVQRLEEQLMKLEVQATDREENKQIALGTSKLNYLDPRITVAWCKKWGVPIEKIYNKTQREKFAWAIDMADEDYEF
Procedure, shortened: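 Reactions stopped with loading buffer containing 0.5% SDS, bromophenol blue and 15% glycerol. Products run on a horizontal 0.8% agarose gel in 1× TAE at 4 V/cm for 40 min at room temperature. Gel stained with ethidium bromide and imaged.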

HepG2 [3] = test: Cell cycle arrest in human HepG2 cells accumulation at S phase at 1 uM after 24 hrs by propidium iodide staining-based flow cytometric analysis (reference value: 45.44%); assay type: functional
Procedure, shortened: (§2)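 HepG2 seeded at 2 × 10⁵ cells/well in DMEM + 10% FBS. Treated 24 h at 1, 2.5 or 5 µM. Fixed overnight in cold 75% ethanol at 4 °C, RNase-treated 30 min at 37 °C, then propidium iodide-stained 30 min in the dark. Analysed by flow cytometry. Mean ± SD; representative of three independent experiments.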

HepG2 [4] = test: Cell cycle arrest in human HepG2 cells accumulation at S phase at 2.5 uM after 24 hrs by propidium iodide staining-based flow cytometric analysis (reference value: 45.44%); assay type: functional; procedure, shortened: as §2
HepG2 [5] = test: Cell cycle arrest in human HepG2 cells accumulation at S phase at 5 uM after 24 hrs by propidium iodide staining-based flow cytometric analysis (reference value: 45.44%); assay type: functional; procedure, shortened: as §2
HepG2 [6] = test: Antitumor activity against human HepG2 cells xenografted in BALB/C nude mouse assessed as tumor volume at 40 mg/kg, ip treated twice per week for 25 days (reference value: 1185.78 +/- 137.44 mm3); assay type: functional
HepG2 [7] = test: Antitumor activity against human HepG2 cells xenografted in BALB/C nude mouse assessed as tumor weight at 40 mg/kg, ip treated twice per week for 25 days (reference value: 0.84 +/- 0.09 g); assay type: functional
Procedure, shortened: (§3)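 Female BALB/c nude mice, 5–6 weeks old, with subcutaneous flank xenografts of 8 × 10⁶ HepG2 cells. Randomized when tumors reached ~150–200 mm³. Dosed ip twice weekly for 25 days at 40 mg/kg; vehicle was saline with 10% DMSO (n = 6 vehicle, n = 5 per treated group). Caliper measurements every other day, volume = 0.5 × L × W². Tumors excised and weighed at end. Mean ± SD; t-test versus vehicle.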

HepG2 [8] = test: Antitumor activity against human HepG2 cells xenografted in BALB/C nude mouse assessed as tumor growth at 40 mg/kg, ip treated twice per week for 25 days relative to control; assay type: functional; procedure, shortened: as §3
Mus musculus = test: Toxicity against BALB/C nude mouse xenografted with human HepG2 cells assessed as body weight loss at 40 mg/kg, ip treated twice per week measured at day 19 post dose; assay type: organism-based; conditions: in vivo
Procedure, shortened: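 HepG2 subcutaneous xenografts (8 × 10⁶ cells, flank) in female BALB/c nude mice aged 5–6 weeks. At ~150–200 mm³ tumors, ip dosing at 40 mg/kg twice weekly for 25 days; vehicle was saline with 10% DMSO. Body weight tracked every other day from day 1 to day 25. Mean ± SD; t-test versus vehicle.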

Row | Compound | IC50 (HepG2 [1]) [µM] | IC50 (CNE-2) [µM] | IC50 (A549) [µM] | inhibition [2] | Activity (HepG2 [3]) [%] | Activity (HepG2 [4]) [%] | Activity (HepG2 [5]) [%] | Activity (HepG2 [6]) [mm3] | Activity (HepG2 [7]) [g] | T/C (HepG2 [8]) [%] | Activity (Mus musculus)
1 | OCCCC[C@@H]1[C@H]2CCCN3CCC[C@H](CN1Cc1cn(Cc4ccc(Br)cc4)c4ccccc14)[C@@H]23 | 3.1 | 3.5 | 22.1 | Active | 55.77 | 60.68 | 64.17 | 737.04 | 0.61 | 55.99 | 
2 | CCc1c2c(nc3ccc(OC(=O)N4CCC(N5CCCCC5)CC4)cc13)-c1cc3c(c(=O)n1C2)COC(=O)[C@]3(O)CC [IRINOTECAN] |  |  |  |  |  |  |  |  | 0.47 | 35.08 | Toxic
